Experimental data reported in ChEMBL document CHEMBL3585321, “Synthesis and antimicrobial activity of chloramphenicol-polyamine conjugates” (Bioorg Med Chem, 2015).
The source made the active and inactive calls. The calls are words filed in the database; no cut-off is given here.

Tests used:
Staphylococcus aureus [1] = test: Antibacterial activity against methicillin-resistant Staphylococcus aureus GRE2372 assessed as inhibition of bacterial growth; format: functional, organism-based
Staphylococcus aureus [2] = test: Antibacterial activity against methicillin-resistant Staphylococcus aureus GRE2691 assessed as inhibition of bacterial growth; format: functional, organism-based
Staphylococcus aureus [3] = test: Antibacterial activity against methicillin-resistant Staphylococcus aureus GRE2272 assessed as inhibition of bacterial growth; format: functional, organism-based
Staphylococcus aureus [4] = test: Antibacterial activity against wild type Staphylococcus aureus assessed as inhibition of bacterial growth; format: functional, organism-based
Escherichia coli [5] = test: Antibacterial activity against Escherichia coli Rosetta(DE3) containing rare tRNA genes and chloramphenicol resistant gene in pLysS plasmid assessed as inhibition of bacterial growth; format: functional, organism-based
In short: (§1)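 IC50 from bacterial cultures grown in LB medium without drug or with drug across a range of concentrations, reported in μM. Three independent experiments, each with two replicates, given as mean±SD.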

Escherichia coli [6] = test: Antibacterial activity against wild type Escherichia coli K-12 assessed as inhibition of bacterial growth; format: functional, organism-based
Escherichia coli [7] = test: Antibacterial activity against Escherichia coli BL21(DE3) expressing delta-tolC gene assessed as inhibition of bacterial growth; format: functional, organism-based; in short: as §1
[8] = Inhibition of Escherichia coli K-12 70S ribosome poly(U)-programmed ribosome (complex C) bearing tRNAPhe at E-site and Ac[3H]Phe-tRNA at P-site assessed as reduction in peptide bond formation using puromycin(S) substrate

Compound	growth inhibition (GI) (Staphylococcus aureus [1])	growth inhibition (GI) (Staphylococcus aureus [2])	growth inhibition (GI) (Staphylococcus aureus [3])	Ki [8]	also measured
NC[C@H]1O[C@H](O[C@H]2[C@H](O)[C@@H](O[C@H]3O[C@H](CO)[C@@H](O)[C@H](N)[C@H]3O)[C@H](N)C[C@@H]2N)[C@H](O)[C@@H](O)[C@@H]1O	inactive	inactive	inactive		
CC[C@H]1OC(=O)[C@H](C)[C@@H](O[C@H]2C[C@@](C)(OC)[C@@H](O)[C@H](C)O2)[C@H](C)[C@@H](O[C@@H]2O[C@H](C)C[C@H](N(C)C)[C@H]2O)[C@](C)(O)C[C@@H](C)C(=O)[C@H](C)[C@@H](O)[C@]1(C)O	inactive	inactive	inactive		
CC(=O)O[C@H]1C[C@@]2(C)[C@@H](C[C@@H](O)[C@H]3[C@@]4(C)CC[C@@H](O)[C@@H](C)[C@@H]4CC[C@@]32C)/C1=C(\CCC=C(C)C)C(=O)O	inactive	inactive	inactive		
O=C(N[C@H](CO)[C@H](O)c1ccc([N+](=O)[O-])cc1)c1nc[nH]n1				1 µM	IC50 (Staphylococcus aureus [4]): > 100 µM; IC50 (Escherichia coli [5]): > 300 µM; IC50 (Escherichia coli [6]): > 300 µM; IC50 (Escherichia coli [7]): > 300 µM; IC50 (Staphylococcus aureus [1]): > 100 µM; IC50 (Staphylococcus aureus [2]): > 100 µM; IC50 (Staphylococcus aureus [3]): > 100 µM
O=C(CCNC(=O)c1nc[nH]n1)N[C@H](CO)[C@H](O)c1ccc([N+](=O)[O-])cc1				4 µM	IC50 (Staphylococcus aureus [4]): 66 µM; IC50 (Escherichia coli [5]): > 200 µM; IC50 (Escherichia coli [6]): > 200 µM; IC50 (Escherichia coli [7]): > 200 µM; IC50 (Staphylococcus aureus [1]): > 100 µM; IC50 (Staphylococcus aureus [2]): > 100 µM; IC50 (Staphylococcus aureus [3]): > 100 µM
CO[C@H]1/C=C/O[C@@]2(C)Oc3c(C)c(O)c4c(O)c(c(/C=N/N5CCN(C)CC5)c(O)c4c3C2=O)NC(=O)/C(C)=C\C=C\[C@H](C)[C@H](O)[C@@H](C)[C@@H](O)[C@@H](C)[C@H](OC(C)=O)[C@@H]1C	inactive	Active	Active		
CN(C)[C@@H]1C(O)=C(C(N)=O)C(=O)[C@@]2(O)C(O)=C3C(=O)c4c(O)cccc4[C@@](C)(O)[C@H]3C[C@@H]12	Active	inactive	inactive		
NCCCCNC(=O)c1ccccc1C(=O)N[C@H](CO)[C@H](O)c1ccc([N+](=O)[O-])cc1 [listing 1 of 2 here]				8.45 µM	
NCCCCNC(=O)CCC(=O)N[C@H](CO)[C@H](O)c1ccc([N+](=O)[O-])cc1 [listing 1 of 2 here]				0.9 µM	
CCC[C@@H]1C[C@@H](C(=O)N[C@@H]([C@H]2O[C@H](SC)[C@H](O)[C@@H](O)[C@H]2O)[C@H](C)Cl)N(C)C1	inactive	Active	inactive		
NCCCCNC(=O)c1ccccc1C(=O)N[C@H](CO)[C@H](O)c1ccc([N+](=O)[O-])cc1 [listing 2 of 2 here]					IC50 (Escherichia coli [5]): > 200 µM; IC50 (Escherichia coli [6]): > 200 µM; IC50 (Escherichia coli [7]): > 200 µM; IC50 (Staphylococcus aureus [1]): > 200 µM; IC50 (Staphylococcus aureus [2]): > 200 µM; IC50 (Staphylococcus aureus [3]): > 200 µM
COc1cccc(OC)c1C(=O)N[C@@H]1C(=O)N2[C@@H]1SC(C)(C)[C@@H]2C(=O)O	inactive	inactive	inactive		
CO[C@@]1(NC(=O)Cc2cccs2)C(=O)N2C(C(=O)O)=C(COC(N)=O)CS[C@@H]21	inactive	inactive	inactive		
NCCCN(CCCCN(Cc1ccccc1)Cc1ccccc1)C(=O)CCC(=O)N[C@H](CO)[C@H](O)c1ccc([N+](=O)[O-])cc1				0.28 µM	
CN[C@H](CC(C)C)C(=O)N[C@H]1C(=O)N[C@@H](CC(N)=O)C(=O)N[C@H]2C(=O)N[C@H]3C(=O)N[C@H](C(=O)N[C@H](C(=O)O)c4cc(O)cc(O)c4-c4cc3ccc4O)[C@H](O)c3ccc(c(Cl)c3)Oc3cc2cc(c3O[C@@H]2O[C@H](CO)[C@@H](O)[C@H](O)[C@H]2O[C@H]2C[C@](C)(N)[C@H](O)[C@H](C)O2)Oc2ccc(cc2Cl)[C@H]1O	Active	Active	Active		
NCCCCNC(=O)CCC(=O)N[C@H](CO)[C@H](O)c1ccc([N+](=O)[O-])cc1 [listing 2 of 2 here]					IC50 (Escherichia coli [5]): > 200 µM; IC50 (Escherichia coli [6]): > 200 µM; IC50 (Escherichia coli [7]): > 200 µM; IC50 (Staphylococcus aureus [1]): > 200 µM; IC50 (Staphylococcus aureus [2]): > 200 µM; IC50 (Staphylococcus aureus [3]): > 200 µM
NCCCCNCCCCNCCCNC(=O)[C@@H](NC(=O)C(Cl)Cl)[C@H](O)c1ccc([N+](=O)[O-])cc1				5 µM	
GENTAMICIN	Active	inactive	inactive		
CCCCCCCCCC(=O)N[C@@H](Cc1c[nH]c2ccccc12)C(=O)N[C@H](CC(N)=O)C(=O)N[C@@H](CC(=O)O)C(=O)N[C@@H]1C(=O)NCC(=O)N[C@@H](CCCN)C(=O)N[C@@H](CC(=O)O)C(=O)N[C@H](C)C(=O)N[C@@H](CC(=O)O)C(=O)NCC(=O)N[C@H](CO)C(=O)N[C@@H]([C@H](C)CC(=O)O)C(=O)N[C@@H](CC(=O)c2ccccc2N)C(=O)O[C@@H]1C	Active	Active	Active		
NCCCCN(CCCN)C(=O)CCC(=O)N[C@H](CO)[C@H](O)c1ccc([N+](=O)[O-])cc1 [listing 1 of 2 here]				1.2 µM	
NCCCNCCCCNCCCNC(=O)CCC(=O)N[C@H](CO)[C@H](O)c1ccc([N+](=O)[O-])cc1				0.75 µM	
NCCCCN(CCCN)C(=O)CCC(=O)N[C@H](CO)[C@H](O)c1ccc([N+](=O)[O-])cc1 [listing 2 of 2 here]					IC50 (Staphylococcus aureus [4]): 12.7 µM; IC50 (Escherichia coli [5]): > 100 µM; IC50 (Escherichia coli [6]): > 150 µM; IC50 (Escherichia coli [7]): > 100 µM; IC50 (Staphylococcus aureus [1]): > 100 µM; IC50 (Staphylococcus aureus [2]): > 200 µM; IC50 (Staphylococcus aureus [3]): > 100 µM
CC(=O)N[C@@H]1[C@H](Oc2c3cc4cc2Oc2ccc(cc2Cl)[C@@H](O[C@@H]2O[C@@H](CO)[C@@H](O)[C@H](O)[C@@H]2NC(C)=O)[C@@H]2NC(=O)[C@H](NC(=O)[C@@H]4NC(=O)[C@H]4NC(=O)[C@@H](Cc5ccc(c(Cl)c5)O3)NC(=O)[C@H](N)c3ccc(O)c(c3)Oc3cc(O)cc4c3)c3ccc(O)c(c3)-c3c(O[C@H]4O[C@H](CO)[C@@H](O)[C@@H](O)[C@@H]4O)cc(O)cc3[C@@H](C(=O)O)NC2=O)O[C@@H](CO)[C@@H](O)[C@@H]1O	Active	Active	Active		
Cc1onc(-c2ccccc2)c1C(=O)N[C@@H]1C(=O)N2[C@@H]1SC(C)(C)[C@@H]2C(=O)O	inactive	inactive	inactive		
